Screening data deposited in PubChem by several laboratories.
Only some compounds are listed: those with a hit (about 4% of all), similar ones and a draw of the others.
KCNQ1 act – potentiators or activators of human KCNQ1 potassium channel; CHO-K1 KCNQ1, thallium flux FluxOR fluorescence; active compounds read high; B-score at 10 µM; 310,000 tested, 0.35% active; AID 2648;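 active = fluorescence ratio B-score, a plate-corrected score, at least three library SD, with initial intensity B-score within 5 SD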
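System: CHO-K1 cells stably expressing KCNQ1 / Medium: assay buffer for compound exposure, DMSO matched across wells / Reagent: thallium- and potassium-containing depolarizing buffer / Compound: one concentration, matched DMSO / Incubation: 20 min compound pretreatment at room temperature / Measured by: kinetic FluxOR fluorescence, 10 s baseline plus 110 s post-stimulus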
PHOSPHO1 block – inhibitors of human PHOSPHO1 phosphatase; Q8TCT1; recombinant PHOSPHO1, absorbance phosphatase assay; inhibition, % at 13.3 µM; 290,000 tested, 1.1% active; in the data active = inhibition above about 60%
KCNK9 inh – blocks the human KCNK9 two-pore domain potassium channel; Q9NPC2; HEK293 KCNK9, FluxOR thallium flux fluorescence; active compounds read low; B-score at 10 µM; 310,000 tested, 1.2% active; AID 488922;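 active = ratio B-score over 3 SD below the library mean, with starting fluorescence within 5 SD of its mean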;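 also: negative B-score means less thallium flux so channel inhibition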
Target sequence (Q9NPC2 whole entry, looked up, the tested form may be a part): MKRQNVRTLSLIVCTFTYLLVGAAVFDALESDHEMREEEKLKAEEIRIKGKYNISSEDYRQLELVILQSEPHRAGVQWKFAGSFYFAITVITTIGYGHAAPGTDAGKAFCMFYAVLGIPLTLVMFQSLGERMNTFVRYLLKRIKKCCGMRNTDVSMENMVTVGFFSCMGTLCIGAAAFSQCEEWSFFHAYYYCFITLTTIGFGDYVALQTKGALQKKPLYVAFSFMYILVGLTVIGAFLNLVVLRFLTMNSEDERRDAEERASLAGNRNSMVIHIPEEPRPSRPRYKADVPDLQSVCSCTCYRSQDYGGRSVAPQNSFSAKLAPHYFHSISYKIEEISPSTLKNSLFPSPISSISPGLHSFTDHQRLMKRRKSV
KCNK3 inh – human KCNK3 channel inhibition, primary screen; O14649; CHO-KCNK3 thallium flux, FluxOR fluorescence; active compounds read low; B-score at 10 µM; 340,000 tested, 0.84% active;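 active = B-score under library mean minus 4 SD, starting fluorescence ratio at most library mean plus 5 SD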;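 also: more negative B-score means stronger inhibition of thallium flux through KCNK3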
KCNQ1 block – human KCNQ1 channel inhibition; P51787; CHO-K1 KCNQ1, FluxOR thallium flux fluorescence; active compounds read high; B-score at 10 µM; 310,000 tested, 1.3% active; AID 2642;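 active = compounds whose thallium flux B-score, printed positive for inhibition, exceeds three library SD while starting fluorescence stays within three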;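 also: channel opened by potassium depolarization with thallium stimulus after 20 min compound exposure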
hERG protect – shields human hERG channel from block by proarrhythmic agents. 310,000 tested, 0.51% active. activation (rescue from dofetilide block), less the hit threshold, % at 10 µM. Q12809. CHO-hERG, FluxOR thallium flux, dofetilide IC70 present;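 active = activation above the mean of controls blocked by dofetilide plus 5 SD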;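 also: thallium influx through hERG after potassium depolarization seen as dye fluorescence rise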
KCNK9 block conf – confirmation of human KCNK9 potassium channel inhibitors; shares compounds with KCNK9 inh; HEK293 KCNK9 cells, FluxOR thallium flux fluorescence; inhibition, % at 10 µM; 4,900 tested, 43% active;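 active = thallium signal inhibited by more than 5 SD of the compound-free buffer control wells, on both duplicate plates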
Kir21 sel – selectivity of KCNK9 modulators against mouse Kir2.1. inhibition, % at 10 µM. Kir2.1 cells, FluxOR thallium flux fluorescence. shares compounds with KCNK9 inh. 4,900 tested, 4% active;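 active = thallium signal drop more than 5 SD beyond the mean of the no-compound control wells, seen in both duplicate plates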;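 also: signal is fluorescence rise after thallium addition divided by baseline fluorescence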
KCNK9 uninduced – non-induced cell nonspecific activity of KCNK9 modulators; non-induced KCNK9-HEK293, FluxOR thallium flux; inhibition, % at 10 µM; shares compounds with KCNK9 inh; 4,900 tested, 40% active;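 active = thallium signal drop beyond 5 SD of the untreated control mean, on both duplicate plates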
Of the large screens only hits and unclear results are named; the others gave an inactive call (follow-up assays come after a bar, where shown).

Cc1nc(S/C(C(=O)O)=C2/C(=O)Nc3ccccc32)n[nH]1	none
CCOC(=O)C1=C(C)N=c2s/c(=C\c3ccc(OCC(=O)O)cc3)c(=O)n2C1c1ccccc1 (stereo unspecified)	none | KCNK9 block conf inactive | Kir21 sel inactive | KCNK9 uninduced inactive
C=CCn1c(N)cc(=O)nc1SCC(=O)N(c1ccccc1)c1ccccc1	none
C=CCSc1n[nH]c(-c2cccs2)n1	none
Cc1cc(C)c(CN2CCCC(CNC(=O)c3ccc(F)cc3)C2)c(-n2cccn2)c1 (stereo unspecified)	none
COC(=O)CN(c1ccc(F)cc1)S(=O)(=O)c1ccccc1	none
CCC(=O)c1ccc(OCC(=O)Nc2cccc(S(=O)(=O)N(C)c3ccccc3)c2)cc1	none (no result: KCNQ1 act, PHOSPHO1 block, KCNK9 inh, KCNQ1 block, hERG protect)
Cc1cccc(N2CCN(CC(=O)NCc3ccc(Cl)cc3)CC2)c1C	none | KCNK9 block conf inactive | Kir21 sel inactive | KCNK9 uninduced inactive
C=CCN(CC=C)CCOc1cc(C)ccc1[N+](=O)[O-]	none | KCNK9 block conf inactive | Kir21 sel inactive | KCNK9 uninduced inactive
NC(=O)C(CCCCN1CCCCC1)(c1ccccc1)c1ccccc1	none (no result: KCNQ1 act, PHOSPHO1 block, KCNK9 inh, KCNQ1 block, hERG protect)
COc1ccc(C2SCC(=O)N2c2ccc(F)cc2)cc1 (stereo unspecified)	none
COC(=O)C1=C(N)Oc2cc(C)n(Cc3ccco3)c(=O)c2C1c1cccc(Cl)c1 (stereo unspecified)	KCNK9 inh -13 | KCNK9 block conf 46% | Kir21 sel inactive | KCNK9 uninduced 45%
Cc1ccc(C(=O)CSc2nc3ccccc3c(=O)n2-c2ccccc2)s1	none
COc1ccc(C2c3[nH]c4ccccc4c3CCN2Cc2ccoc2)c(F)c1 (stereo unspecified)	none | KCNK9 block conf inactive | Kir21 sel inactive | KCNK9 uninduced inactive
CC(=O)Nc1ccc(-c2csc(NC(=O)Cc3cccc(F)c3)n2)cc1	none
CC(=O)Nc1cc(-c2nn3c(C)nnc3s2)ccc1C	none
N#C/C(=C\c1cn[nH]c1-c1ccc(Cl)cc1)C(=O)NC1CC1	none
COc1ccccc1CNC(=O)CCCN1C(=O)COc2ccc(C)cc21	none | KCNK9 block conf inactive | Kir21 sel inactive | KCNK9 uninduced inactive
CC1=C(CC(=O)O)c2cc(F)ccc2C1=Cc1ccc(S(C)(=O)=O)cc1	none (no result: KCNQ1 act, PHOSPHO1 block, KCNK9 inh, KCNQ1 block, hERG protect)
CSc1ccccc1OCc1cc(C(=O)N(C)Cc2ccc(C)o2)no1	none | KCNK9 block conf inactive | Kir21 sel inactive | KCNK9 uninduced inactive
CCN(CC)c1ccc(/C=N/N2CCN(Cc3ccc(C)cc3C)CC2)c(O)c1	none | KCNK9 block conf inactive | Kir21 sel inactive | KCNK9 uninduced inactive
O=C(Cn1ccc([N+](=O)[O-])n1)NCCc1c[nH]c2ccccc12	none
CCc1ccc(C(c2ccc(CC)cc2)C(Cl)Cl)cc1	none (no result: KCNQ1 act, PHOSPHO1 block, KCNK9 inh, KCNQ1 block, hERG protect)
COc1ccc(CCNC(=O)c2ccc(Cl)c(S(=O)(=O)N3CCCCCC3)c2)cc1	none (no result: KCNQ1 act, PHOSPHO1 block, KCNK9 inh, KCNQ1 block, hERG protect)
CCN(C(=O)COC(=O)COc1ccccc1Cl)c1c(N)n(Cc2ccccc2)c(=O)[nH]c1=O	none (no result: KCNQ1 act, PHOSPHO1 block, KCNK9 inh, KCNQ1 block, hERG protect)
O=C1C(NS(=O)(=O)c2cccs2)=C(N2CCOCC2)C(=O)c2ccccc21	none
O=C(COC(=O)c1ccccc1[N+](=O)[O-])NC(=O)c1ccccc1	none (no result: PHOSPHO1 block)
CNc1nnc(CSc2nc(C)cc(C)n2)s1	none | KCNK9 block conf 36% | Kir21 sel inactive | KCNK9 uninduced inactive
N#CCC(=O)Nc1ccc(C(=O)OC(C(=O)Nc2cc(C(F)(F)F)ccc2Cl)c2ccccc2)cc1 (stereo unspecified)	none (no result: PHOSPHO1 block)
COc1cccc(CN(C)C(=O)CNC(=O)c2sc3ccccc3c2Cl)c1OC	none (no result: PHOSPHO1 block) | KCNK9 block conf inactive | Kir21 sel inactive | KCNK9 uninduced inactive
